# Reference: ChEMBL document CHEMBL1828552, “Synthesis and studies of novel 2-(4-cyano-3-trifluoromethylphenyl amino)-4-(quinoline-4-yloxy)-6-(piperazinyl/piperidinyl)-s-triazines as potential antimicrobial, antimycobacterial and anticancer agents” (2011)
# Key:
# Proteus vulgaris [1] = test: Antibacterial activity against 10^5 CFU/mL Proteus vulgaris MTCC 1771 after 24 hrs by disc diffusion technique; assay type: functional
# Outline: (§1)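 Disc diffusion on Mueller–Hinton agar poured 5 mm deep. The surface was swabbed with a 10⁵ CFU/mL […] suspension. Filter-paper discs 6.25 mm in diameter were soaked in compound in DMSO and placed on the agar. Plates were incubated 24 h at 37 ± 1 °C, and the inhibition zone was measured in mm. A DMSO disc served as blank.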
# Shigella flexneri [2] = test: Antibacterial activity against 10^5 CFU/mL Shigella flexneri MTCC 1457 after 24 hrs by agar streak dilution method; assay type: functional; details: MTCC 1457, 24 h
# Outline: (§2)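 Agar streak dilution. Stock 100 µg/mL in DMSO; graded amounts were mixed into molten nutrient agar and poured at 4–5 mm depth. Plates carried serial dilutions over […]. About 10⁵ CFU/mL of each bacterium was applied, and plates were incubated at 37 ± 1 °C for 24 h. MIC was read from the dilution series.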
# Pseudomonas aeruginosa [3] = test: Antibacterial activity against 10^5 CFU/mL Pseudomonas aeruginosa MTCC 741 after 24 hrs by disc diffusion technique; assay type: functional; outline: as §1
# Aspergillus fumigatus [4] = test: Antifungal activity against 10^5 CFU/mL Aspergillus fumigatus MTCC 343 after 48 hrs by disc diffusion technique; assay type: functional
# Escherichia coli [5] = test: Antibacterial activity against 10^5 CFU/mL Escherichia coli MTCC 739 after 24 hrs by agar streak dilution method; assay type: functional; details: MTCC 739, 24 h; outline: as §2
# Pseudomonas aeruginosa [6] = test: Antibacterial activity against 10^5 CFU/mL Pseudomonas aeruginosa MTCC 741 after 24 hrs by agar streak dilution method; assay type: functional; details: MTCC 741, 24 h; outline: as §2
# [7] = test system: Mycobacterium tuberculosis; test: Antimycobacterial activity against 10^4 to 10^7 CFU/mL Mycobacterium tuberculosis H37Rv at 6.25 ug/ml by BACTEC MGIT method; assay type: functional
# Outline: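 Primary screen at 6.25 in the BACTEC MGIT system: modified Middlebrook 7H9 broth tubes with compound, seeded with 10⁴-10⁷ CFU/mL H37Rv plus 0.1 mL egg-based L.J. medium. Incubated at 37 ± 1 °C and read daily from day 2 under UV light against positive and uninoculated controls.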
# Shigella flexneri [8] = test: Antibacterial activity against 10^5 CFU/mL Shigella flexneri MTCC 1457 after 24 hrs by disc diffusion technique; assay type: functional; outline: as §1
# Aspergillus clavatus [9] = test: Antifungal activity against 10^5 CFU/mL Aspergillus clavatus MTCC 1323 after 48 hrs by agar streak dilution method; assay type: functional; details: MTCC 1323, 48 h
# Outline: (§3)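 Agar streak dilution for fungi. Stock 100 µg/mL in DMSO; graded amounts were mixed into molten Sabouraud dextrose agar and poured at 4–5 mm depth. Serial dilutions ran over […]. About 10⁵ CFU/mL inoculum was applied, with incubation at 37 ± 1 °C for 48 h. MIC was read from the dilution series.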
# Staphylococcus aureus [10] = test: Antibacterial activity against 10^5 CFU/mL Staphylococcus aureus MTCC 96 after 24 hrs by agar streak dilution method; assay type: functional; details: MTCC 96, 24 h; outline: as §2
# Klebsiella pneumoniae [11] = test: Antibacterial activity against 10^5 CFU/mL Klebsiella pneumoniae MTCC 109 after 24 hrs by agar streak dilution method; assay type: functional; details: MTCC 109, 24 h; outline: as §2
# Salmonella typhi [12] = test: Antibacterial activity against 10^5 CFU/mL Salmonella typhi MTCC 733 after 24 hrs by disc diffusion technique; assay type: functional, Salmonella enterica subsp. enterica serovar Typhi
# Outline: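 Disc diffusion. Mueller-Hinton agar autoclaved 120 °C 30 min, poured 5 mm deep. Surface swabbed with 10⁵ CFU/mL suspension […]. 6.25 mm filter-paper discs soaked in compound in DMSO; DMSO-only disc as blank. Incubated 37 ± 1 °C, 24 h for bacteria or 48 h for fungi. Ciprofloxacin and ketoconazole discs as reference drugs. Inhibition zone measured in mm.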
# Candida albicans [13] = test: Antifungal activity against 10^5 CFU/mL Candida albicans MTCC 183 after 48 hrs by agar streak dilution method; assay type: functional; details: MTCC 183, 48 h; outline: as §3
# Aspergillus clavatus [14] = test: Antifungal activity against 10^5 CFU/mL Aspergillus clavatus MTCC 1323 after 48 hrs by disc diffusion technique; assay type: functional
# Salmonella typhi [15] = test: Antibacterial activity against 10^5 CFU/mL Salmonella typhi MTCC 733 after 24 hrs by agar streak dilution method; assay type: functional, Salmonella enterica subsp. enterica serovar Typhi; details: Salmonella enterica, MTCC 733, 24 h
# Aspergillus fumigatus [16] = test: Antifungal activity against 10^5 CFU/mL Aspergillus fumigatus MTCC 343 after 48 hrs by agar streak dilution method; assay type: functional; details: MTCC 343, 48 h; outline: as §3
# Aspergillus niger [17] = test: Antifungal activity against 10^5 CFU/mL Aspergillus niger MTCC 282 after 48 hrs by agar streak dilution method; assay type: functional; details: MTCC 282, 48 h; outline: as §3
# Staphylococcus aureus [18] = test: Antibacterial activity against 10^5 CFU/mL Staphylococcus aureus MTCC 96 after 24 hrs by disc diffusion technique; assay type: functional; outline: as §1
# Bacillus cereus [19] = test: Antibacterial activity against 10^5 CFU/mL Bacillus cereus MTCC 619 after 24 hrs by agar streak dilution method; assay type: functional; details: MTCC 619, 24 h; outline: as §2
# DU-145 = test: Cytotoxicity against […] human DU145 cells after 48 hrs by SRB assay; assay type: functional; details: DU-145, 48 h
# Outline: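 SRB assay in DU-145 cells grown in RPMI 1640 with 10% FBS and 2 mM L-glutamine. Cells were plated and held 24 h before addition of four 10-fold concentrations. After 48 h, cells were TCA-fixed, stained with 0.4% SRB and read at 540 nm. GI50, TGI and LC50 were derived against time-zero and control wells; each value is the mean of three experiments.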
# Bacillus cereus [20] = test: Antibacterial activity against 10^5 CFU/mL Bacillus cereus MTCC 619 after 24 hrs by disc diffusion technique; assay type: functional; outline: as §1
# Proteus vulgaris [21] = test: Antibacterial activity against 10^5 CFU/mL Proteus vulgaris MTCC 1771 after 24 hrs by agar streak dilution method; assay type: functional; details: MTCC 1771, 24 h; outline: as §2
# Candida albicans [22] = test: Antifungal activity against 10^5 CFU/mL Candida albicans MTCC 183 after 48 hrs by disc diffusion technique; assay type: functional
# Escherichia coli [23] = test: Antibacterial activity against 10^5 CFU/mL Escherichia coli MTCC 739 after 24 hrs by disc diffusion technique; assay type: functional; outline: as §1
# Klebsiella pneumoniae [24] = test: Antibacterial activity against 10^5 CFU/mL Klebsiella pneumoniae MTCC 109 after 24 hrs by disc diffusion technique; assay type: functional; outline: as §1
# Aspergillus niger [25] = test: Antifungal activity against 10^5 CFU/mL Aspergillus niger MTCC 282 after 48 hrs by disc diffusion technique; assay type: functional
SMILES,inhibition zone (IZ) (Proteus vulgaris [1]) [mm],MIC (Shigella flexneri [2]) [µg/mL],inhibition zone (IZ) (Pseudomonas aeruginosa [3]) [mm],inhibition zone (IZ) (Aspergillus fumigatus [4]) [mm],MIC (Escherichia coli [5]) [µg/mL],MIC (Pseudomonas aeruginosa [6]) [µg/mL],inhibition zone (IZ) (Shigella flexneri [8]) [mm],MIC (Aspergillus clavatus [9]) [µg/mL],MIC (Staphylococcus aureus [10]) [µg/mL],MIC (Klebsiella pneumoniae [11]) [µg/mL],inhibition zone (IZ) (Salmonella typhi [12]) [mm],MIC (Candida albicans [13]) [µg/mL],inhibition zone (IZ) (Aspergillus clavatus [14]) [mm],MIC (Salmonella typhi [15]) [µg/mL],MIC (Aspergillus fumigatus [16]) [µg/mL],MIC (Aspergillus niger [17]) [µg/mL],inhibition zone (IZ) (Staphylococcus aureus [18]) [mm],MIC (Bacillus cereus [19]) [µg/mL],GI50 (DU-145) [µM],LC50 (concentration giving 50% net cell kill relative to time zero) (DU-145) [µM],further results
COc1ccc(CN2CCN(c3nc(Nc4ccc(C#N)c(C(F)(F)F)c4)nc(Oc4ccnc5ccccc45)n3)CC2)c(OC)c1OC,26,12.5,26,27,12.5,6.25,25,12.5,6.25,12.5,26,25,28,12.5,25,12.5,28,6.25,> 100,> 100,inhibition at 6.25 µg/mL [7]: 99%; TGI (DU-145): > 100 µM; inhibition zone (IZ) (Bacillus cereus [20]): 26 mm; MIC (Proteus vulgaris [21]): 6.25 µg/mL; inhibition zone (IZ) (Candida albicans [22]): 25 mm; inhibition zone (IZ) (Escherichia coli [23]): 26 mm; inhibition zone (IZ) (Klebsiella pneumoniae [24]): 23 mm; inhibition zone (IZ) (Aspergillus niger [25]): 27 mm
N#Cc1ccc(Nc2nc(Oc3ccnc4ccccc34)nc(N3CCN(c4cccc(C(F)(F)F)c4)CC3)n2)cc1C(F)(F)F,25,12.5,25,27,12.5,6.25,25,12.5,6.25,25,27,25,28,12.5,25,12.5,28,6.25,38.7,> 100,inhibition at 6.25 µg/mL [7]: 99%; TGI (DU-145): 74.1 µM; inhibition zone (IZ) (Bacillus cereus [20]): 28 mm; MIC (Proteus vulgaris [21]): 12.5 µg/mL; inhibition zone (IZ) (Candida albicans [22]): 26 mm; inhibition zone (IZ) (Escherichia coli [23]): 26 mm; inhibition zone (IZ) (Klebsiella pneumoniae [24]): 23 mm; inhibition zone (IZ) (Aspergillus niger [25]): 27 mm
N#Cc1ccc(Nc2nc(Oc3ccnc4ccccc34)nc(N3CCN(c4ccccc4F)CC3)n2)cc1C(F)(F)F,25,25,22,25,12.5,50,23,50,25,12.5,24,25,24,25,25,25,24,6.25,> 100,> 100,TGI (DU-145): > 100 µM; inhibition zone (IZ) (Bacillus cereus [20]): 27 mm; MIC (Proteus vulgaris [21]): 6.25 µg/mL; inhibition zone (IZ) (Candida albicans [22]): 26 mm; inhibition zone (IZ) (Escherichia coli [23]): 26 mm; inhibition zone (IZ) (Klebsiella pneumoniae [24]): 26 mm; inhibition zone (IZ) (Aspergillus niger [25]): 25 mm
N#Cc1ccc(Nc2nc(Oc3ccnc4ccccc34)nc(N3CCC(Cc4ccccc4)CC3)n2)cc1C(F)(F)F,17,100,19,<10,100,100,14,100,100,100,16,100,14,100,100,100,24,50,> 100,> 100,TGI (DU-145): > 100 µM; inhibition zone (IZ) (Bacillus cereus [20]): 22 mm; MIC (Proteus vulgaris [21]): 100 µg/mL; inhibition zone (IZ) (Candida albicans [22]): 15 mm; inhibition zone (IZ) (Escherichia coli [23]): 14 mm; inhibition zone (IZ) (Klebsiella pneumoniae [24]): 16 mm; inhibition zone (IZ) (Aspergillus niger [25]): <10 mm
N#Cc1ccc(Nc2nc(Oc3ccnc4ccccc34)nc(N3CCOCC3)n2)cc1C(F)(F)F,16,100,<10,<10,100,100,<10,100,100,100,13,100,13,100,100,100,14,100,68.3,> 100,TGI (DU-145): > 100 µM; inhibition zone (IZ) (Bacillus cereus [20]): <10 mm; MIC (Proteus vulgaris [21]): 100 µg/mL; inhibition zone (IZ) (Candida albicans [22]): 13 mm; inhibition zone (IZ) (Escherichia coli [23]): <10 mm; inhibition zone (IZ) (Klebsiella pneumoniae [24]): 14 mm; inhibition zone (IZ) (Aspergillus niger [25]): 13 mm
N#Cc1ccc(Nc2nc(Oc3ccnc4ccccc34)nc(N3CCN(Cc4ccccc4)CC3)n2)cc1C(F)(F)F,16,100,15,<10,100,100,11,100,100,100,14,100,12,100,100,100,22,100,> 100,> 100,TGI (DU-145): > 100 µM; inhibition zone (IZ) (Bacillus cereus [20]): 22 mm; MIC (Proteus vulgaris [21]): 100 µg/mL; inhibition zone (IZ) (Candida albicans [22]): <10 mm; inhibition zone (IZ) (Escherichia coli [23]): 14 mm; inhibition zone (IZ) (Klebsiella pneumoniae [24]): <10 mm; inhibition zone (IZ) (Aspergillus niger [25]): <10 mm
